Measured values gathered from unrelated publications.
Compare with care: the assays were run in different laboratories. Values after ≈ are worked out from the molar mass of the structure shown.
Organism: Cryptococcus neoformans

SMILES	test	system	setting	measurement	result
Cc1ccccc1C(=O)NN=Cc1ccc(O)c(Br)c1	microbial growth, broth dilution	–	–	MIC	1 µg/mL
CCCC[C@H]1CN(c2cccc(OC(F)(F)F)c2)C(=O)CN1Cc1cncn1Cc1ccc(Cl)cc1	microbial growth, broth dilution	–	–	MIC	3 to 6 µM
C[C@@H]1[C@H](O)[C@@H](C)/C=C/C=C/C=C/C=C/C=C/C=C/C=C/[C@H](O[C@@H]2O[C@H](C)[C@@H](O)[C@H](N)[C@@H]2O)C[C@@H]2O[C@](O)(C[C@@H](O)C[C@@H](O)[C@H](O)CC[C@@H](O)C[C@@H](O)CC(=O)O[C@H]1C)C[C@H](O)[C@H]2C(=O)O	microbial growth	ATCC90113	–	IC50	0.45 µg/mL (≈ 0.487 µM)
Cl.O[C@]12C=C(c3nccc4c3[nH]c3ccccc34)[C@@H]3CCN(CCCC/C=C\CC1)C[C@@]31C[C@@H]3/C=C\CCCCN3[C@H]12	microbial growth	ATCC90113	–	IC50	1.04 µg/mL
CCCCC[C@H]1CN(c2cccc(OC(F)(F)F)c2)C(=O)CN1Cc1cncn1Cc1ccc(Br)cc1	microbial growth, broth dilution	–	–	MIC	3 to 6 µM
CCCCCC[C@H]1C(=O)O[C@H](C)[C@H](NC(=O)c2cccc(NC=O)c2O)C(=O)O[C@@H](C)[C@@H]1OC(=O)CC(C)C	microbial growth	–	–	MIC80	2 µM (≈ 1.1 µg/mL)
CCCSc1ccc2nc(NC(=O)OC)[nH]c2c1	microbial growth, broth dilution	–	72 h, clinical isolate	IC90	2500 nM
C[C@@H]1[C@H](O)[C@@H](C)/C=C/C=C/C=C/C=C/C=C/C=C/C=C/[C@H](O[C@@H]2O[C@H](C)[C@@H](O)[C@H](N)[C@@H]2O)C[C@@H]2O[C@](O)(C[C@@H](O)C[C@@H](O)[C@H](O)CC[C@@H](O)C[C@@H](O)CC(=O)O[C@H]1C)C[C@H](O)[C@H]2C(=O)O	microbial growth, broth dilution	–	–	MIC	0.6 µg/mL
Cc1c(O)c(=O)ccn1C	microbial growth, broth dilution	–	48 h	MIC	> 100 µM
O=C(NN=Cc1ccc(O)c(Br)c1)c1cccc(Br)c1	microbial killing	–	–	MFC	1.2 µg/mL (≈ 3.01 µM)
CCCC[C@H]1CN(c2cccc(OC(F)(F)F)c2)C(=O)CN1Cc1cncn1Cc1ccc(C(F)(F)F)cc1	microbial growth, broth dilution	–	–	MIC	3 to 6 µM
